This is an account of results in PubChem BioAssay AID493031 (Broad Institute, 2011).

Active and inactive are the calls of the source.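 Rule for the calls: active = at 10 µM, induced P-selectin expression inhibited by 50% or more; inactive = less than 50% inhibition.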

For this assay, the system named is human washed platelets, SFLLRN-induced P-selectin, flow cytometry. The assay can be described thus: inhibition of SFLLRN-induced platelet P-selectin surface expression, cell-based, human washed platelets, flow cytometry, dry powder, single point (AID 493031). As to conditions: at 10 µM; active compounds read high. The method in brief:
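Measured by: flow cytometry, PE anti-P-selectin staining; test system: washed platelets from individual donors; timing: 20 min compound pretreatment, 15 min SFLLRN activation, 20 min antibody staining; dosing: compound at 10 µM; reagent: SFLLRN stimulation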
Turning to `CCCC(=O)Nc1cccc(NC(=O)c2ccccc2OC)c1`, the inhibition is 46.1% (inactive).
The same measure for `CCCC(=O)Nc1cccc(NC(=O)c2cnc3ccccc3c2)c1`: 10.4% (inactive); for `CCCC(=O)Nc1cccc(NC(=O)c2ccc(F)cc2)c1`: 56.9%; for `CCCC(=O)Nc1cccc(NC(=O)c2cccc(S(C)(=O)=O)c2)c1`: 23.9% (inactive).
To `CCCC(=O)Nc1cccc(NC(=O)c2cccc(Oc3ccccc3)c2)c1` belongs 92%.
As for `CCCC(=O)Nc1cccc(NC(=O)c2ccc(C)cc2)c1`, the inhibition was 21.8% (inactive).
Consider `CCCC(=O)Nc1cccc(NC(=O)c2ccc(Cl)cc2)c1`, for which the inhibition was 73.9%.
In the case of `CCCC(=O)Nc1cccc(NC(=O)c2ccc(C(F)(F)F)cc2)c1`, the inhibition was 21% (inactive).
As to `CCCC(=O)Nc1cccc(NC(=O)c2cccc(NC(C)=O)c2)c1`, the inhibition was 41% (inactive).
For `CCCC(=O)Nc1cccc(NC(=O)c2cccc(Cl)c2)c1`, the inhibition was 94.1%.
Turning to `CCCC(=O)Nc1cccc(NC(=O)c2cccnc2)c1`, the inhibition is 4.33% (inactive).
To `CCCC(=O)Nc1cccc(NC(=O)c2cccc(C#N)c2)c1` belongs 66.7%.
Turning to `CCCC(=O)Nc1cccc(NC(=O)c2ccc(OC)cc2)c1`, the inhibition is 15.3% (inactive).
As to `CCCC(=O)Nc1cccc(NC(=O)c2ccccc2Cl)c1`, the inhibition was 98.3%.
The same measure for `CCCC(=O)Nc1cccc(NC(=O)c2ccco2)c1`: 30.5% (inactive).
As to `CCCC(=O)Nc1cccc(NC(=O)c2ccccc2C)c1`, the inhibition is 95.8%.
Consider `CCCC(=O)Nc1cccc(NC(=O)c2ccc(S(C)(=O)=O)cc2)c1`, for which the inhibition is 9.82% (inactive).
To `CCCC(=O)Nc1cccc(NC(=O)c2cccc(-c3ccccc3)c2)c1` belongs 94.4%; to `O=C(Nc1ccccc1)c1ccccc1Br`, 98.5%; to `CCCC(=O)Nc1cccc(NC(=O)c2cccc([N+](=O)[O-])c2)c1`, 50.7%.
`CCCC(=O)Nc1cccc(NC(=O)c2ccccc2F)c1`: the inhibition was 97.4%.

As a reminder, the inhibition is the change of the read-out against control, counted positive when it falls.
